Results published in ChEMBL document CHEMBL4265907, “Design, synthesis and pharmacological evaluation of N4,N6-disubstituted pyrimidine-4,6-diamine derivatives as potent EGFR inhibitors in non-small cell lung cancer” (Eur J Med Chem, 2018).

What was measured:
[1] = AUC (0 to t) in Sprague-Dawley rat at 30 mg/kg, po by UPLC-MS/MS analysis; type: ADME, organism-based; conditions: in vivo
Outline: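 Four female and four male Sprague-Dawley rats, 200-220 g, fasted 12 h, then given a single oral dose of 30 mg/kg as a 0.5% CMC-Na suspension. Blood sampled at 0.083, 0.25, 0.5, 1, 2, 4, 8 and 24 h, plasma separated by centrifugation at 4000 r/min for 10 min, and analysed by UPLC–MS/MS. Parameters reported as mean ± SD, n=6.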

A-431 [2] = test: Induction of apoptosis in human A431 cells assessed as early apoptotic cells at 250 nM after 48 hrs by Annexin V-FITC/PI staining based flow cytometry (reference value: 3.40%); type: functional
[3] = target: T1, Epidermal growth factor receptor (Homo sapiens, UniProt P00533); test: Inhibition of EGFR in human HCC827 cells assessed as decrease in EGF-induced ERK1/2 phosphorylation by Western blot method; type: cell-based
Outline: (§1)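 Cell lysates prepared in protein lysis buffer and cleared at 12,000 g for 10 min at 4 °C. 50 μg protein per lane was run on a gel, transferred to PVDF and immunoblotted, with GAPDH as the loading control.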

[4] = target: T1, Epidermal growth factor receptor; test: Inhibition of EGFR in human H3255 cells assessed as decrease in EGF-induced ERK1/2 phosphorylation by Western blot method; type: cell-based; outline: as §1
HCC827 [5] = test: Induction of apoptosis in human HCC827 cells assessed as viable cells after 48 hrs by Annexin V-FITC/PI staining based flow cytometry; type: functional, cell-based
[6] = target: T1, Epidermal growth factor receptor; test: Inhibition of EGFR in human H1975 cells assessed as decrease in EGF-induced AKT phosphorylation by Western blot method; type: cell-based; outline: as §1
HCC827 [7] = test: Induction of apoptosis in human HCC827 cells assessed as necrotic cells at 500 nM after 48 hrs by Annexin V-FITC/PI staining based flow cytometry (reference value: 1.41%); type: functional
NCI-H3255 = test: Induction of apoptosis in human H3255 cells assessed as viable cells after 48 hrs by Annexin V-FITC/PI staining based flow cytometry; type: functional, cell-based
A-431 [8] = test: Induction of apoptosis in human A431 cells assessed as necrotic cells at 250 nM after 48 hrs by Annexin V-FITC/PI staining based flow cytometry (reference value: 4.16%); type: functional
A-431 [9] = test: Induction of apoptosis in human A431 cells assessed as early apoptotic cells at 500 nM after 48 hrs by Annexin V-FITC/PI staining based flow cytometry (reference value: 3.40%); type: functional
NCI-H1975 = test: Induction of apoptosis in human NCI-H1975 cells assessed as viable cells at 1000 nM after 48 hrs by Annexin V-FITC/PI staining based flow cytometry (reference value: 93.7%); type: functional; conditions: NCI-H1975, 48 h, read-out: Activity

T1 sequence (P00533 whole entry): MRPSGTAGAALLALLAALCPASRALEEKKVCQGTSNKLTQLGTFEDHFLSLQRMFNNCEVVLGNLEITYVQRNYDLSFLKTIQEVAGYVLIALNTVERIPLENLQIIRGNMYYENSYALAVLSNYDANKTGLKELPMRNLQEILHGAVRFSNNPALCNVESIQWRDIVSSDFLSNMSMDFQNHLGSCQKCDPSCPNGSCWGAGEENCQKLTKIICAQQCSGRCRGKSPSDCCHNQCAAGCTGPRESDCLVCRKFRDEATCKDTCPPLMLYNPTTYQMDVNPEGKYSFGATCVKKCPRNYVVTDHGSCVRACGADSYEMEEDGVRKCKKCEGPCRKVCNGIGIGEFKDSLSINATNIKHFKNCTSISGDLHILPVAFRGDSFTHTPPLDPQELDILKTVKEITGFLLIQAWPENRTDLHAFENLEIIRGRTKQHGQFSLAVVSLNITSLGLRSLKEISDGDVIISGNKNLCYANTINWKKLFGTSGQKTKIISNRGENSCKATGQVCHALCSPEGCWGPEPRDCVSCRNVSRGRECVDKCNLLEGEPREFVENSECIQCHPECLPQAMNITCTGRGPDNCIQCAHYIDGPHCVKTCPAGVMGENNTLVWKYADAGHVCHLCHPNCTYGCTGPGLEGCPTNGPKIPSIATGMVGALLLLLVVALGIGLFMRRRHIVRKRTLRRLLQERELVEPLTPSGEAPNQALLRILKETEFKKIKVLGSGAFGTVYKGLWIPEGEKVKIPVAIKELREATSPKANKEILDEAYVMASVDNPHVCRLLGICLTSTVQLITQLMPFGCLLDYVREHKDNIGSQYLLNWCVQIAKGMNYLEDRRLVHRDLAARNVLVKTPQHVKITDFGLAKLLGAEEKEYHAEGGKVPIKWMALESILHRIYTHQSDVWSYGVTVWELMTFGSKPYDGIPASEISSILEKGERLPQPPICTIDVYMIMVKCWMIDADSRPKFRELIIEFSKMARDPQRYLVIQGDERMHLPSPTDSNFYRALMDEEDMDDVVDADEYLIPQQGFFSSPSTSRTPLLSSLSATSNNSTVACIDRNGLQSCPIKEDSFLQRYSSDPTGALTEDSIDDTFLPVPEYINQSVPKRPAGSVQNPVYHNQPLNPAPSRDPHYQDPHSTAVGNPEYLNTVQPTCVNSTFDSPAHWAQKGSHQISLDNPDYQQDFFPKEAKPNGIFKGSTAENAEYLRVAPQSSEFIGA

For `COc1cccc(Nc2cc(Nc3cc(OC)ccc3OC)ncn2)c1`, the AUC(0-t) [1] was 5700 ng·h/mL, the Activity (A-431 [2]) was 10.8% and the inhibition [3] was “Dose-dependent effect”. For the same compound, the inhibition [4] was “Dose-dependent effect”, the Activity (HCC827 [5]) was “Dose-dependent effect” and the inhibition [6] was “Dose-dependent effect”. For the same compound, the Activity (HCC827 [7]) was 9.2%, the Activity (NCI-H3255) was “Dose-dependent effect” and the Activity (A-431 [8]) was 3.41%. It also gave an Activity (A-431 [9]) of 15.1% and a viability at 1 µM (NCI-H1975) of 46.4%.
